Assay results taken from ChEMBL document CHEMBL4354825, “Design and Synthesis of Basic Selective Estrogen Receptor Degraders for Endocrine Therapy Resistant Breast Cancer” (J Med Chem, 2019).
The source made the active and inactive calls. No cut-off for these calls is given here.

Columns and labels:
[1] = target: T1, Estrogen receptor (Homo sapiens) (UniProt P03372); assay: Induction of degradation of ERalpha in human MCF7:WS8 cells at 100 nM in presence of MG-132 incubated for 24 hrs by Western blot analysis; type: cell-based
T1 sequence (whole entry): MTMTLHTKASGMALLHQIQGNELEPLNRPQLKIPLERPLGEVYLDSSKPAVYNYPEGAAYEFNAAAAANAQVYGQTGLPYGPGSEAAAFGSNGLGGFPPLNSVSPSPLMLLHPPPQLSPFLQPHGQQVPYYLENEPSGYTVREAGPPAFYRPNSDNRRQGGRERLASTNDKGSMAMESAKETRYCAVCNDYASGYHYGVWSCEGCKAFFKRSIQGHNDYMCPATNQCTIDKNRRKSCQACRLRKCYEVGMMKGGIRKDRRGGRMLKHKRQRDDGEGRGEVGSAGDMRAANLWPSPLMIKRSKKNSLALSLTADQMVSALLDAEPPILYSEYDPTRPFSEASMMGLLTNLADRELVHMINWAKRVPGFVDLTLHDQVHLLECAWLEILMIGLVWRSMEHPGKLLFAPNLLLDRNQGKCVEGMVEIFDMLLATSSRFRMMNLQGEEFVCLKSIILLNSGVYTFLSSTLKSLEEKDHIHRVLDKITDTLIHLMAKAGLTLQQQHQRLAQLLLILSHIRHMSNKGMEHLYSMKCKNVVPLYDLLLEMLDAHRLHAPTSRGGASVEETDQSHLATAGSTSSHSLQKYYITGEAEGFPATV

Estrogen receptor [2] = target: T2, Estrogen receptor (Homo sapiens, UniProt P03372); assay: Antagonist activity at ERalpha in human MCF7:WS8 cells incubated for 18 hrs by dual luciferase reporter gene assay relative to control; type: cell-based
T2 sequence (P03372 whole entry): T1 sequence (whole entry)
Outline: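 MCF7:WS8 cells were estrogen-deprived for 3 days (phenol red-free RPMI, stripped FBS), then plated and grown 24 h. They were co-transfected for 6 h with a 3×vitellogenin ERE-firefly luciferase plasmid and a pRL-TK Renilla plasmid. Compounds were given in competition with 1 nM E2 for 18 h, then dual luciferase was read.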

Estrogen receptor [3] = target: T2, Estrogen receptor; assay: Inhibition of ERalpha in human MCF7:WS8 cells assessed as increase in degradation of ERalpha incubated for 24 hrs by In-Cell Western assay; type: cell-based
Outline: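 MCF7:WS8 cells were estrogen-stripped for 2 days and plated at 2.5 × 10^4 per well. ERα was detected by in-cell western (H10 antibody), with signal normalized to CellTag 700.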

[4] = (§1) Antiproliferative activity against human MCF7:5C cells assessed as reduction in cell viability incubated for 7 days by Hoechst 33258 dye based assay relative to control; type: functional; conditions: 168 h
Outline: (§2)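 Cells were seeded at 5000 per well; MCF7:WS8 had been estrogen-stripped for 2 days first. Compounds were serially diluted in DMSO, with 0.01% DMSO as vehicle. The medium was removed on day 5 (MCF7:WS8) or day 7 (MCF7:5C), and cells were lysed by freezing at −80 °C overnight. DNA was measured by Hoechst 33258 fluorescence. Maximum efficacy was normalized to vehicle (0%) and no cells (100%); at least three biological replicates.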

cells = conditions: Homo sapiens, MCF7:5C, 168 h
[5] = target: T1, Estrogen receptor (Homo sapiens); assay: Inhibition of ERalpha in human MCF7:WS8 cells assessed as increase in degradation of ERalpha incubated for 24 hrs by In-Cell Western assay relative to control; type: cell-based
Outline: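 MCF7:WS8 cells were estrogen-stripped for 2 days and plated at 2.5 × 10^4 per well. After 48 h they were treated for 24 h. ERα was detected by in-cell western (H10 antibody), with signal normalized to CellTag 700.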

[6] = Antiproliferative activity against human MCF7:WS8 cells assessed as reduction in cell viability incubated for 5 days by Hoechst 33258 dye based assay relative to control; type: functional; conditions: MCF7:WS8, 120 h; outline: as §2
[7] = Antiproliferative activity against human MCF7:WS8 cells assessed as reduction in cell viability incubated for 5 days by Hoechst 33258 dye based assay; type: functional; conditions: MCF7:WS8, 120 h; outline: as §2
[8] = Plasma concentration in C57BL/6 mouse at 100 mg/kg, po measured after 2 hrs by LC/MS-MS analysis; type: ADME, organism-based
Outline: (§3)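 PK screen in female C57BL/6 mice (N = 3 per time point). Dosed by gavage at 100 mg/kg in HPβD/PEG-400. Plasma and brain were taken from perfused mice at 30 and 120 min. Quantified by LC-MS/MS in MRM mode, with standard curves in each matrix and a common internal standard. Values are mean and s.d.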

[9] = Plasma concentration in C57BL/6 mouse at 100 mg/kg, po measured after 0.5 hrs by LC/MS-MS analysis; type: ADME, organism-based; outline: as §3
[10] = Drug concentration in C57BL/6 mouse brain at 100 mg/kg, po measured after 0.5 hrs by LC/MS-MS analysis; type: ADME, organism-based; conditions: read-out: Drug uptake; outline: as §3
[11] = Drug concentration in C57BL/6 mouse brain at 100 mg/kg, po measured after 2 hrs by LC/MS-MS analysis; type: ADME, organism-based; conditions: read-out: Drug uptake; outline: as §3
T47D [12] = assay: Cytotoxicity against human T47D 3D spheroid cells harboring Y537S mutant assessed as reduction in tumor cell viability at 10 nM incubated for 14 days by celltiter-glo 3D cell viability assay
T47D [13] = assay: Cytotoxicity against human T47D 3D spheroid cells assessed as reduction in tumor cell viability at 10 nM incubated for 14 days by celltiter-glo 3D cell viability assay
T47D [14] = assay: Cytotoxicity against human T47D 3D spheroid cells harboring D538G mutant assessed as reduction in tumor cell viability at 10 nM incubated for 14 days by celltiter-glo 3D cell viability assay
Homo sapiens [15] = organism: Homo sapiens; assay: as §1; type: functional; outline: as §2
Homo sapiens [16] = organism: Homo sapiens; assay: Cytotoxicity against human MCF7:WS8 3D spheroid cells assessed as reduction in tumor spheroid size at 10 nM incubated for 14 days
Homo sapiens [17] = organism: Homo sapiens; assay: Cytotoxicity against human MCF7:WS8 3D spheroid cells assessed as reduction in tumor cell viability at 10 nM incubated for 14 days by celltiter-glo 3D cell viability assay
MCF7:TAM1 = assay: Cytotoxicity against human MCF7:TAM1 3D spheroid cells assessed as reduction in tumor cell viability at 10 nM incubated for 14 days by celltiter-glo 3D cell viability assay

Structure (SMILES)	IC50 (Estrogen receptor [2])	IC50 (Estrogen receptor [3])	Emax [4]	IC50 (cells; read-out: pIC50 (converted))	Efficacy [5]	Emax [6]	IC50 [7]	further results
CCNCCc1ccc(CN(CC)c2cc(OC)ccc2[C@@H]2CCc3cc(O)ccc3C2)cc1	–	–	–	–	–	–	–	Activity [1]: Active
Cc1ccccc1C(=O)c1sc2cc(O)ccc2c1Oc1ccc(OCCN2CC(CF)C2)cc1	1.5 nM	0.955 nM	40%	0.955 nM	92%	72%	1.07 nM	–
Cc1cc(O)ccc1C(=O)c1sc2cc(O)ccc2c1Oc1ccc(OCCN2CC(CF)C2)cc1	14 nM	5.13 nM	36%	0.12 nM	90%	78%	0.575 nM	–
Cc1cc(F)cc(C)c1C(=O)c1sc2cc(O)ccc2c1Oc1ccc(OCCN2CC[C@@H](CF)C2)cc1	12 nM	5.89 nM	34%	1.07 nM	84%	66%	0.631 nM	concentration at 2 h [8]: 163 nM; concentration at 0.5 h [9]: 211 nM; concentration at 0.5 h [10]: 121 nM; concentration at 2 h [11]: 276 nM
Cc1ccc(C(=O)c2sc3cc(O)ccc3c2Oc2ccc(OCCN3CC(CF)C3)cc2)c(C)c1	7.4 nM	1.45 nM	42%	0.38 nM	83%	68%	0.155 nM	–
CC/C(=C(\c1ccc(O)cc1)c1ccc(OCCN(C)C)cc1)c1ccccc1	–	–	–	–	–	–	–	Activity (T47D [12]): Active; Activity (T47D [13]): Active; Activity (T47D [14]): Active
Cc1cc(F)ccc1C(=O)c1sc2cc(O)ccc2c1Oc1ccc(OC2CN(CCCF)C2)cc1	5.2 nM	9.33 nM	45%	0.117 nM	95%	69%	0.17 nM	–
O=C(c1ccc(OCCN2CCCCC2)cc1)c1c(-c2ccc(O)cc2)sc2cc(O)ccc12 [RALOXIFENE]	–	–	–	–	–	69%	2.4 nM	Emax (Homo sapiens [15]): inactive
Cc1cc(F)cc(C)c1C(=O)c1sc2cc(O)ccc2c1Oc1ccc(OC2CN(C3CC3)C2)cc1	11 nM	5.89 nM	16%	0.141 nM	51%	62%	0.0631 nM	–
O=C(c1cccc(F)c1)c1sc2cc(O)ccc2c1Oc1ccc(OC2CN(CCCF)C2)cc1	–	–	–	0.182 nM	–	70%	0.141 nM	–
O=C(c1ccccc1)c1sc2cc(O)ccc2c1Oc1ccc(OC2CN(CCCF)C2)cc1	0.5 nM	0.708 nM	41%	0.162 nM	88%	67%	0.288 nM	–
Cc1ccccc1C(=O)c1sc2cc(O)ccc2c1Oc1ccc(OCCN2CC(C)C2)cc1	1.9 nM	0.257 nM	48%	0.263 nM	81%	69%	0.0417 nM	–
CC1=C(c2cccc(O)c2)[C@H](c2ccc(OCCN3CC(CF)C3)cc2)Oc2ccc(O)cc21	–	–	–	–	–	–	–	Activity (T47D [12]): Active; Activity (T47D [13]): Active; Activity (T47D [14]): Active
O=C(c1ccc(O)cc1)c1sc2cc(O)ccc2c1Oc1ccc(OCCN2CC(CF)C2)cc1	64 nM	8.13 nM	–	–	47%	73%	0.708 nM	IC50 (cells): > 100 nM
Cc1cc(F)cc(C)c1C(=O)c1sc2cc(O)ccc2c1Oc1ccc(OCCN2CC[C@H](CF)C2)cc1	–	3.02 nM	42%	1 nM	42%	70%	0.407 nM	–
Cc1ccccc1C(=O)c1sc2cc(O)ccc2c1Oc1ccc(OCCN2CC[C@@H](CF)C2)cc1	–	10.5 nM	67%	0.0871 nM	84%	85%	0.0126 nM	–
O=C(c1ccccc1)c1sc2cc(O)ccc2c1Oc1ccc(OCCN2CC(CF)C2)cc1	4.3 nM	1.02 nM	48%	0.263 nM	85%	64%	0.174 nM	–
O=C(c1cccc(F)c1)c1sc2cc(O)ccc2c1Oc1ccc(OCCN2CC(CF)C2)cc1	–	–	36%	0.295 nM	–	78%	0.229 nM	–
O=C(c1ccc(F)cc1)c1sc2cc(O)ccc2c1Oc1ccc(OCCN2CC(CF)C2)cc1	28 nM	1.23 nM	46%	0.447 nM	89%	67%	1.02 nM	Activity (Homo sapiens [16]): Active; Activity (Homo sapiens [17]): Active
Cc1ccccc1C(=O)c1sc2cc(O)ccc2c1Oc1ccc(OCCN2CCCCC2)cc1	–	–	–	–	–	68%	0.407 nM	Emax (Homo sapiens [15]): inactive
Cc1ccccc1C(=O)c1sc2cc(O)ccc2c1Oc1ccc(OCCN2CCC2)cc1	–	1.91 nM	31%	1.29 nM	37%	70%	0.912 nM	–
Cc1cc(F)ccc1C(=O)c1sc2cc(O)ccc2c1Oc1ccc(OCCN2CC(CF)C2)cc1	2.7 nM	3.63 nM	52%	0.363 nM	95%	77%	0.251 nM	–
Cc1ccccc1C(=O)c1sc2cc(O)ccc2c1Oc1ccc(OC2CN(CCCF)C2)cc1	2.1 nM	2.57 nM	59%	2.82 nM	82%	67%	0.145 nM	Activity (Homo sapiens [16]): Active; Activity (Homo sapiens [17]): Active
Cc1cc(F)cc(C)c1C(=O)c1sc2cc(O)ccc2c1Oc1ccc(OCCN2CC(CF)C2)cc1	3.5 nM	1.41 nM	47%	2.14 nM	85%	73%	0.468 nM	concentration at 2 h [8]: 659 nM; concentration at 0.5 h [9]: 786 nM; concentration at 0.5 h [10]: 750 nM; Activity (MCF7:TAM1): Active; concentration at 2 h [11]: 588 nM; Activity (Homo sapiens [16]): Active; Activity (Homo sapiens [17]): Active
